This is an account of results in ChEMBL document CHEMBL1141146, “Androsterone 3alpha-ether-3beta-substituted and androsterone 3beta-substituted derivatives as inhibitors of type 3 17beta-hydroxysteroid dehydrogenase: chemical synthesis and structure-activity relationship” (J Med Chem, 2005).

Usually inhibition stands for the drop in the measured response relative to a control, in per cent. The low end stands for a response near the control, the high end for a response far below the control. As usually defined, the IC50 is the point on the concentration scale where inhibition reaches its midpoint. A high value points to a need for much substance.

Molecules are shown by their SMILES.

Assay [1] deals with T1, 17-beta-hydroxysteroid dehydrogenase type 3 (Homo sapiens) (UniProt P37058).
T1 sequence (whole entry): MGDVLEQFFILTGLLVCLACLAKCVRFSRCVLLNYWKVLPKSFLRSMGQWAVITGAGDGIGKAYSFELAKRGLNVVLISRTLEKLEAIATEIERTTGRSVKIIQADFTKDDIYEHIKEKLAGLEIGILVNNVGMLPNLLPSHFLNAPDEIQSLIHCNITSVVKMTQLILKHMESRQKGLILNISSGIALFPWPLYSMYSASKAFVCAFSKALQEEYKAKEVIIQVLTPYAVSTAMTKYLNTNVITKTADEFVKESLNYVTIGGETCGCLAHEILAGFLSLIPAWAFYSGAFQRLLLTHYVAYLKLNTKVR
Put plainly: Inhibition of type-3 17 beta-hydroxysteroid dehydrogenase expressed in HEK293 cells at 3 uM 37 degree C pH 7.4. Type of assay: cell-based. In a few lines:
(§1)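 Human type 3 17β-HSD was transfected into HEK-293 cells by calcium phosphate. The cells were sonicated in 50 mM Na phosphate pH 7.4 with 20% glycerol and 1 mM EDTA. The 100000g microsomal pellet served as enzyme. The reaction ran at 37 °C in the same buffer with 2 mM NADPH and 0.1 μM [14C]-Δ4-dione, reading conversion to testosterone. Percent inhibition was taken at 0.3 or 3 μM inhibitor.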

Assay [2] concerns the target T1, 17-beta-hydroxysteroid dehydrogenase type 3 (Homo sapiens). Put plainly: Inhibition of type-3 17 beta-hydroxysteroid dehydrogenase expressed in HEK293 cells at 0.3 uM 37 degree C pH 7.4. Type of assay: cell-based. Summed up:
as §1

The target in assay [3] is T2, 17-beta-hydroxysteroid dehydrogenase type 3 (Homo sapiens, UniProt P37058).
T2 sequence (P37058 whole entry): T1 sequence (whole entry)
Briefly: Inhibition of type-3 17 beta-hydroxysteroid dehydrogenase expressed in HEK293 cells at 37 degree C pH7.4. Type of assay: cell-based. In a few lines: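 HEK-293 cells were transfected with human type 3 17β-HSD, and their 100000g microsomes served as enzyme. Incubation was at 37 °C in 50 mM Na phosphate pH 7.4 with 20% glycerol, 1 mM EDTA, 2 mM NADPH and 0.1 μM [14C]-Δ4-dione. Several inhibitor concentrations were tested. Percent transformation to testosterone was plotted against inhibitor concentration, and IC50 was computed from the curve.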

The target of assay [4] is T1, 17-beta-hydroxysteroid dehydrogenase type 3 (Homo sapiens). Put plainly: Inhibition of type-3 17 beta-hydroxysteroid dehydrogenase expressed in HEK293 cells at 3 uM 37 degree C in pH 7.4. Type of assay: cell-based. In a few lines: as §1
The target is the same in assay [5]. The note with it: HEK293, 0.3 uM.

For `C[C@]12CC[C@@](O)(c3ccccc3)CC1CC[C@@H]1[C@@H]2CC[C@]2(C)C(=O)CC[C@@H]12` (stereo not given in full), the inhibition in assay [1] was 39%; in assay [2], 7%.

Take `C[C@]12CC[C@@H](OCCC(=O)O)CC1CC[C@@H]1[C@@H]2CC[C@]2(C)C(=O)CC[C@@H]12` (stereo not given in full): the inhibition in assay [1] came out at 48%; in assay [2], 7%.

The molecule `CCCC[C@@]1(O)CC[C@@]2(C)C(CC[C@@H]3[C@@H]2CC[C@]2(C)C(=O)CC[C@@H]32)C1` (stereo not given in full) showed an IC50 in assay [3] of 116 nM. Moreover, the inhibition is 92% in assay [1] and 88% in assay [2].

`C[C@]12CC[C@](O)(CCCO)CC1CC[C@@H]1[C@@H]2CC[C@]2(C)C(=O)CC[C@@H]12` (stereo not given in full): the inhibition in assay [1] is 74%; in assay [2], 17%.

On to `C[C@]12CC[C@@]3(CCC(=O)O3)CC1CC[C@@H]1[C@@H]2CC[C@]2(C)C(=O)CC[C@@H]12` (stereo not given in full), for which the inhibition in assay [1] amounted to 53%; in assay [2] it was 9%.

For the molecule `CCCCCCO[C@@H]1CC[C@@]2(C)C(CC[C@@H]3[C@@H]2CC[C@]2(C)C(=O)CC[C@@H]32)C1` (stereo not given in full), the inhibition in assay [1] is 92%; in assay [2], 45%.

With `CO[C@@H]1CC[C@@]2(C)C(CC[C@@H]3[C@@H]2CC[C@]2(C)C(=O)CC[C@@H]32)C1` (stereo not given in full), the results for the inhibition in assay [1] and in assay [2] were 94% and 83%, respectively.

Turning to `C=C[C@@]1(O)CC[C@@]2(C)C(CC[C@@H]3[C@@H]2CC[C@]2(C)C(=O)CC[C@@H]32)C1` (stereo not given in full), the values for the inhibition in assay [1] and in assay [2] were 94% and 77%, respectively.

For the molecule `CO[C@]1(CCc2ccccc2)CC[C@@]2(C)C(CC[C@@H]3[C@@H]2CC[C@]2(C)C(=O)CC[C@@H]32)C1` (stereo not given in full), inhibition in assay [3] was half-maximal at 73 nM (IC50). Besides, the inhibition in assay [1] amounted to 95%; in assay [2] it was 61%.

For `C[C@]12CC[C@@H](OCCCO)CC1CC[C@@H]1[C@@H]2CC[C@]2(C)C(=O)CC[C@@H]12` (stereo not given in full), the inhibition in assay [1] was 86%; in assay [2] it was 38%.

In assay [3], `CCO[C@]1(Cc2ccccc2)CC[C@@]2(C)C(CC[C@@H]3[C@@H]2CC[C@]2(C)C(=O)CC[C@@H]32)C1` (stereo not given in full) came in with an IC50 of 352 nM. Also, the inhibition in assay [1] was determined as 92%; in assay [2], 80%.

Consider `C[C@]1(O)CC[C@@]2(C)C(CC[C@@H]3[C@@H]2CC[C@]2(C)C(=O)CC[C@@H]32)C1` (stereo not given in full), for which the values for the inhibition in assay [1] and in assay [2] were 16% and 9%, respectively.

Regarding `CCCO[C@]1(Cc2ccccc2)CC[C@@]2(C)C(CC[C@@H]3[C@@H]2CC[C@]2(C)C(=O)CC[C@@H]32)C1` (stereo not given in full), the figures for the inhibition in assay [1] and in assay [2] were 87% and 60%, respectively.

Consider `C[C@]12CC[C@](O)(CCCc3ccccc3)CC1CC[C@@H]1[C@@H]2CC[C@]2(C)C(=O)CC[C@@H]12` (stereo not given in full), for which the inhibition was found to be 93% in assay [2] and 97% in assay [4].

As for `C=CC[C@@]1(O)CC[C@@]2(C)C(CC[C@@H]3[C@@H]2CC[C@]2(C)C(=O)CC[C@@H]32)C1` (stereo not given in full), the figures for the inhibition in assay [1] and in assay [2] were 76% and 31%, respectively.

With `C[C@]12CC[C@@](O)(CCCO)CC1CC[C@@H]1[C@@H]2CC[C@]2(C)C(=O)CC[C@@H]12` (stereo not given in full), the inhibition in assay [1] turned out to be 17%; in assay [2] it was 2%.

As to `C[C@]12CC[C@@H](OCCCBr)CC1CC[C@@H]1[C@@H]2CC[C@]2(C)C(=O)CC[C@@H]12` (stereo not given in full), the values for the inhibition in assay [1] and in assay [2] were 93% and 56%, respectively.

`C[C@]12CC[C@H](O)CC1CC[C@@H]1[C@@H]2CC[C@]2(C)C(=O)CC[C@@H]12` (stereo not given in full): the inhibition in assay [1] is 18%; in assay [2], 1%.

For `CC(O)CO[C@@H]1CC[C@@]2(C)C(CC[C@@H]3[C@@H]2CC[C@]2(C)C(=O)CC[C@@H]32)C1` (stereo not given in full), the inhibition came to 89% in assay [1] and 40% in assay [2].

With `CCCCCCO[C@]1(Cc2ccccc2)CC[C@@]2(C)C(CC[C@@H]3[C@@H]2CC[C@]2(C)C(=O)CC[C@@H]32)C1` (stereo not given in full), the inhibition in assay [1] worked out at 28%; in assay [2] it was 24%.

For the molecule `CCCO[C@@H]1CC[C@@]2(C)C(CC[C@@H]3[C@@H]2CC[C@]2(C)C(=O)CC[C@@H]32)C1` (stereo not given in full), the inhibition was found to be 93% in assay [1] and 49% in assay [2].

As for `CCC[C@]1(O)CC[C@@]2(C)C(CC[C@@H]3[C@@H]2CC[C@]2(C)C(=O)CC[C@@H]32)C1` (stereo not given in full), the inhibition in assay [1] was found to be 33%; in assay [2] it was 9%.

With `CCO[C@@H]1CC[C@@]2(C)C(CC[C@@H]3[C@@H]2CC[C@]2(C)C(=O)CC[C@@H]32)C1` (stereo not given in full), the figures for the inhibition in assay [1] and in assay [2] were 95% and 69%, respectively.

Consider `CCCCCCCCCCCC[C@@]1(O)CC[C@@]2(C)C(CC[C@@H]3[C@@H]2CC[C@]2(C)C(=O)CC[C@@H]32)C1` (stereo not given in full), for which the inhibition in assay [1] came to 77%; in assay [2] it was 50%.

As to `CO[C@]1(Cc2ccccc2)CC[C@@]2(C)C(CC[C@@H]3[C@@H]2CC[C@]2(C)C(=O)CC[C@@H]32)C1` (stereo not given in full), in assay [3], the IC50 was 154 nM. The figures for the inhibition in assay [1] and in assay [2] were 93% and 91%, respectively.

Consider `C[C@]12CCC3(CCCO3)CC1CC[C@@H]1[C@@H]2CC[C@]2(C)C(=O)CC[C@@H]12` (stereo not given in full), for which the figures for the inhibition in assay [1] and in assay [2] were 94% and 3%, respectively.

Regarding `C[C@]12CC[C@@](O)(Cc3ccccc3)CC1CC[C@@H]1[C@@H]2CC[C@]2(C)C(=O)CC[C@@H]12` (stereo not given in full), the results for the inhibition in assay [1] and in assay [2] were 39% and 10%, respectively.

In turn, `CC(C)(C)[C@@]1(O)CC[C@@]2(C)C(CC[C@@H]3[C@@H]2CC[C@]2(C)C(=O)CC[C@@H]32)C1` (stereo not given in full) returned an IC50 in assay [3] of 142 nM. Besides, the inhibition in assay [1] is 93%; in assay [5] it was 89%.

On to `CO[C@]1(CCC2CCCCC2)CC[C@@]2(C)C(CC[C@@H]3[C@@H]2CC[C@]2(C)C(=O)CC[C@@H]32)C1` (stereo not given in full), for which the IC50 in assay [3] was 354 nM. Besides, the inhibition in assay [1] stood at 88%; in assay [2], 80%.

As for `C[C@]12CC[C@]3(CCC(=O)O3)CC1CC[C@@H]1[C@@H]2CC[C@]2(C)C(=O)CC[C@@H]12` (stereo not given in full), the results for the inhibition in assay [1] and in assay [2] were 93% and 50%, respectively.

As to `C=CCO[C@@H]1CC[C@@]2(C)C(CC[C@@H]3[C@@H]2CC[C@]2(C)C(=O)CC[C@@H]32)C1` (stereo not given in full), the values for the inhibition in assay [1] and in assay [2] were 95% and 73%, respectively.

Consider `C=CC[C@]1(O)CC[C@@]2(C)C(CC[C@@H]3[C@@H]2CC[C@]2(C)C(=O)CC[C@@H]32)C1` (stereo not given in full), for which the inhibition in assay [1] worked out at 36%; in assay [2], 14%.
